Columns and labels:
[1] = tested on: ERK1/2 phosphorylation in WM266.4 cells; assay: Phospho-ERK cell-based ELISA; design: species or system human; settings: cellular potency greater
^V600EBRAF = ^V600EBRAF (Homo sapiens, UniProt P15056, V600E); assay: Z'-LYTE SelectScreen kinase profiling; assay type: biochemical
BRAF = BRAF (Homo sapiens, UniProt P15056); assay: Z'-LYTE SelectScreen kinase profiling; assay type: biochemical
CRAF = CRAF (Homo sapiens, UniProt P04049, Y340D/Y341D); assay: Z'-LYTE SelectScreen kinase profiling; assay type: biochemical
LCK = LCK (Homo sapiens, UniProt P06239); assay: Z'-LYTE SelectScreen kinase profiling; assay type: biochemical
SRC = SRC (Homo sapiens, UniProt P12931); assay: Z'-LYTE SelectScreen kinase profiling; assay type: biochemical
p38α = p38α (Homo sapiens, UniProt Q16539); assay: Z'-LYTE SelectScreen kinase profiling; assay type: biochemical
p38γ = p38γ (Homo sapiens, UniProt P53778); assay: Z'-LYTE SelectScreen kinase profiling; assay type: biochemical
PDGFRα = PDGFRα (Homo sapiens, UniProt P16234); assay: Z'-LYTE SelectScreen kinase profiling; assay type: biochemical
PDGFRβ = PDGFRβ (Homo sapiens, UniProt P09619); assay: Z'-LYTE SelectScreen kinase profiling; assay type: biochemical
VEGFR1 = VEGFR1 (Homo sapiens, UniProt P17948); assay: Z'-LYTE SelectScreen kinase profiling; assay type: biochemical
VEGFR2 = VEGFR2 (Homo sapiens, UniProt P35968); assay: Z'-LYTE SelectScreen kinase profiling; assay type: biochemical
FGFR1 = FGFR1 (Homo sapiens, UniProt P11362); assay: Z'-LYTE SelectScreen kinase profiling; assay type: biochemical
RET = RET (Homo sapiens, UniProt P07949); assay: Z'-LYTE SelectScreen kinase profiling; assay type: biochemical
KIT = KIT (Homo sapiens, UniProt P10721); assay: Z'-LYTE SelectScreen kinase profiling; assay type: biochemical
COT = COT (Homo sapiens, UniProt P41279); assay: Z'-LYTE SelectScreen kinase profiling; assay type: biochemical
MET = MET (Homo sapiens, UniProt P08581); assay: Z'-LYTE SelectScreen kinase profiling; assay type: biochemical
panel of 80 kinases = assay: Selectivity profile against 80 kinase panel; assay type: biochemical, human; settings: 1 μM 1t
Summary of the method: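 Each of 80 kinases was screened at a single 1 µM concentration using the commercial SelectScreen panel under the provider's protocols. Results were expressed as percent inhibition of kinase activity, and kinases inhibited by >70% were singled out.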

^T529N,V600EBRAF = ^T529N,V600EBRAF (Homo sapiens, UniProt P15056, T529N/V600E); assay: DELFIA kinase assay, gatekeeper mutant; assay type: biochemical; settings: at up to 10 μM
Summary of the method: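 Full-length recombinant BRAF construct carrying the gatekeeper and activating substitutions was tested in a 96-well DELFIA assay. The assay measured direct phosphorylation of bacterially produced GST-MEK at 100 µM ATP. Reactions ran in duplicate for 45 min at 20°C, within the linear range, across an 11-concentration response curve. Each value was the mean of 3 independent assays.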

[2] = tested on: ^V600EBRAF-expressing Ba/F3 cells; assay: DNA synthesis; assay type: cell-based; settings: Mus musculus, BaF3, 24 h, read-out: growth (DNA synthesis) inhibition
Summary of the method: (§1)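 Ba/F3 lines stably expressing the mutant BRAF were cultured in RPMI1640 with 10% FBS at 37 °C in 10% CO2. Cells (1-5 × 10^4 per well) were exposed to compound for 24 h, with 0.08 µCi [3H]-thymidine added per well for the last 4 h. Cells were then captured on glass-fibre filters and washed twice with PBS and twice with methanol. Incorporated label was counted by scintillation.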

[3] = tested on: ^T529N,V600EBRAF-expressing Ba/F3 cells; assay: DNA synthesis; assay type: cell-based; settings: Mus musculus, BaF3, 24 h, read-out: growth (DNA synthesis) inhibition
Summary of the method: as §1

[4] = tested on: MEK and ERK phosphorylation in ^V600DBRAF WM266.4 cells; assay: Western blotting of MAPK signaling; assay type: cell-based, human; settings: 24 h
Summary of the method: (§2)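 Cells in DMEM with 10% FBS were exposed to a concentration series for 24 h and lysed. Lysates were blotted for phospho-MEK1/2, MEK1, phospho-ERK1/2, ERK2 and cyclin D1. Detection used Alexa Fluor 680 and 800CW secondary antibodies, with quantification on an infrared scanner.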

[5] = tested on: MEK and ERK phosphorylation in BRAF wild-type D35 melanoma cells; assay: Western blotting of MAPK signaling; assay type: cell-based; settings: 24 h, concentrations up to 10 μM
Summary of the method: as §2

[6] = tested on: MEK and ERK phosphorylation in KRAS mutant SW620 colorectal carcinoma cells; assay: Western blotting of MAPK signaling; assay type: cell-based, human; settings: 24 h
Summary of the method: as §2

SW620 cells = assay: MTS cell proliferation assay; assay type: cell-based, human; settings: 72 h
Summary of the method: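 SW620 cells in DMEM with 10% FBS received a range of compound concentrations for 72 h. Proliferation was quantified with MTS reagent. Seeding density was optimized so growth stayed logarithmic throughout treatment. Wells were run in quadruplicate, and comparisons used a t-test.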

[7] = tested on: cancer cell lines harboring ^V600D/EBRAF mutations; assay: SRB growth inhibition assay, cell line panel; assay type: cell-based, human; settings: 5 d exposure, ^V600D/EBRAF mutant lines
Summary of the method: (§3)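 Growth inhibition was measured by sulforhodamine B across a panel of melanoma, colon and breast cancer cell lines after 5 d continuous exposure. Seeding density was optimized per line to keep growth logarithmic. Curves used 10-point dilution series in quadruplicate and were fitted to give IC50/GI50. Lines were grouped by BRAF/RAS mutation status for comparison.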

[8] = tested on: cell lines in which BRAF is wildtype; assay: SRB growth inhibition assay, cell line panel; assay type: cell-based, human; settings: 5 d exposure
Summary of the method: as §3

[9] = tested on: ^V600EBRAF mutant HT29 cells; assay: SRB growth inhibition assay, cell line panel; assay type: cell-based, human
Summary of the method: as §3

SKMEL23 cells = assay: SRB growth inhibition assay, cell line panel; assay type: cell-based, human
Summary of the method: as §3

[10] = tested on: WM266.4 (^V600DBRAF) cells; assay: DNA synthesis; assay type: cell-based, human; settings: WM266.4 cells, 0.1 μM 1t for 24 h
Summary of the method: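 Cells were grown in DMEM with 10% FBS at 37 °C in 10% CO2. They were seeded at 10^5 per well in 6-well plates and treated with 0.1 µM compound for 24 h. DNA synthesis was measured with 0.8 µCi tritiated label per well. Cells were harvested by trypsinization and an aliquot was filter-captured and scintillation-counted as for suspension cells.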

Pharmacokinetics in mice = assay type: in vivo; settings: for concentration at 18 h: po, 10 mg/kg
Summary of the method: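 Female BALB/cAnNCrl mice over 6 weeks old were dosed i.v. at 2 mg/kg (10 ml/kg, DMSO:Tween 20:water 10:1:89). Others received 10 mg/kg by oral gavage (10 ml/kg, DMSO:water 1:19). At 5 min (i.v. only), 15 and 30 min, and 1, 3, 6 and 18 h, 3 mice per point gave heparinized blood for plasma under isoflurane. Femoral muscle was also collected. Plasma levels were compared with the mean 5-d SRB GI50 of BRAF-mutant lines.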

[11] = tested on: MEK phosphorylation in A375M xenografts; assay: Pharmacodynamics, MEK phosphorylation in tumor xenografts; assay type: in vivo, mice; settings: single oral dose of 20 mg/kg, 4 h, A375M tumors
Summary of the method: (§4)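 Female Crl:CD1-Foxn1nu mice (>6 weeks) were inoculated s.c. with 10^7 A375M or 7 × 10^6 SW620 cells. Tumors were grown to 50–150 mm3. Groups of 3-4 mice received one 20 mg/kg oral gavage dose or vehicle and were culled 4 h later. Tumors were snap-frozen, lysed in NP40 buffer and homogenised. Equal protein was probed by quantitative fluorescent Western blot for phospho-MEK1/2 and total MEK1.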

[12] = tested on: MEK phosphorylation in SW620 xenografts; assay: as above; assay type: in vivo, mice; settings: single p.o. dose 20 mg/kg, 4 h, KRAS mutant SW620 tumors
Summary of the method: as §4

[13] = tested on: ^V600EBRAF A375M melanoma xenografts; assay: Therapy study, xenograft growth; assay type: in vivo, mice; settings: 20 mg/kg q.d. p.o. for 24 d, on completion of the experiment, p<0.05
Summary of the method: (§5)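 Female Crl:CD1-Foxn1nu mice (>6 weeks) were implanted s.c. with 10^7 A375M or 7 × 10^6 SW620 cells. Tumors grew to 50–150 mm3, and groups of 8 were assigned by stratified tumor volume. Mice received 20 mg/kg/d by gavage (10 ml/kg, DMSO:water 1:19) or vehicle, for 24 d (A375M) or 23 d (SW620). Calipers measured tumors every 3-4 d, and mean volume ± SEM was plotted.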

[14] = tested on: ^G12VKRAS mutant human colorectal carcinoma SW620 xenografts; assay: Therapy study, xenograft growth; assay type: in vivo, mice; settings: 20 mg/kg daily p.o. for 23 d
Summary of the method: as §5

Tolerability in mice = assay type: in vivo
^V600EBRAF in cells = settings: cited from earlier work
[15] = tested on: ^V600EBRAF purified kinase; settings: cited from earlier work
[16] = female, BALB/cAnNCrl, mouse, plasma, iv, 2 mg/kg
[17] = continuous daily dosing 20 mg/kg in therapy experiments

BRAF, sequence (P15056 whole entry): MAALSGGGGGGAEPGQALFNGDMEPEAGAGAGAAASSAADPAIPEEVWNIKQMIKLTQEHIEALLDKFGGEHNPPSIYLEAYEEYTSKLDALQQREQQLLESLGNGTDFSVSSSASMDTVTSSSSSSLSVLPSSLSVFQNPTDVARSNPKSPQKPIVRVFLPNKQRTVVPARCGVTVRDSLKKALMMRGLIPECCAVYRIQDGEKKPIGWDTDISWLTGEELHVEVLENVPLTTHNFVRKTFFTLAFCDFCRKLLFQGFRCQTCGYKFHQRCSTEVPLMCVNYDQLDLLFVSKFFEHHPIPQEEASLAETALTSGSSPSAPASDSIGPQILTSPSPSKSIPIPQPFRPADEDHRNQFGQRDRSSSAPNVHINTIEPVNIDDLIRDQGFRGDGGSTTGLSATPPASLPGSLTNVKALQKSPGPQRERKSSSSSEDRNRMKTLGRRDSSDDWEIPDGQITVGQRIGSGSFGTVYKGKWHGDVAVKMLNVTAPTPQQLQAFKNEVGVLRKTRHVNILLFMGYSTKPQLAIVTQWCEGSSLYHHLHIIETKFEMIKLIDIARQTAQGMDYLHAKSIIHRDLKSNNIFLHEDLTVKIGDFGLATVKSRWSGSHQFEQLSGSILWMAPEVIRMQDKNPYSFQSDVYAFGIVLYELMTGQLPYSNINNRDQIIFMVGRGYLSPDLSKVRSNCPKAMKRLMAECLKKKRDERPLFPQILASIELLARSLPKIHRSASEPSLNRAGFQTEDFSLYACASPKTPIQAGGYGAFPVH
VEGFR2, sequence (P35968 20-1356): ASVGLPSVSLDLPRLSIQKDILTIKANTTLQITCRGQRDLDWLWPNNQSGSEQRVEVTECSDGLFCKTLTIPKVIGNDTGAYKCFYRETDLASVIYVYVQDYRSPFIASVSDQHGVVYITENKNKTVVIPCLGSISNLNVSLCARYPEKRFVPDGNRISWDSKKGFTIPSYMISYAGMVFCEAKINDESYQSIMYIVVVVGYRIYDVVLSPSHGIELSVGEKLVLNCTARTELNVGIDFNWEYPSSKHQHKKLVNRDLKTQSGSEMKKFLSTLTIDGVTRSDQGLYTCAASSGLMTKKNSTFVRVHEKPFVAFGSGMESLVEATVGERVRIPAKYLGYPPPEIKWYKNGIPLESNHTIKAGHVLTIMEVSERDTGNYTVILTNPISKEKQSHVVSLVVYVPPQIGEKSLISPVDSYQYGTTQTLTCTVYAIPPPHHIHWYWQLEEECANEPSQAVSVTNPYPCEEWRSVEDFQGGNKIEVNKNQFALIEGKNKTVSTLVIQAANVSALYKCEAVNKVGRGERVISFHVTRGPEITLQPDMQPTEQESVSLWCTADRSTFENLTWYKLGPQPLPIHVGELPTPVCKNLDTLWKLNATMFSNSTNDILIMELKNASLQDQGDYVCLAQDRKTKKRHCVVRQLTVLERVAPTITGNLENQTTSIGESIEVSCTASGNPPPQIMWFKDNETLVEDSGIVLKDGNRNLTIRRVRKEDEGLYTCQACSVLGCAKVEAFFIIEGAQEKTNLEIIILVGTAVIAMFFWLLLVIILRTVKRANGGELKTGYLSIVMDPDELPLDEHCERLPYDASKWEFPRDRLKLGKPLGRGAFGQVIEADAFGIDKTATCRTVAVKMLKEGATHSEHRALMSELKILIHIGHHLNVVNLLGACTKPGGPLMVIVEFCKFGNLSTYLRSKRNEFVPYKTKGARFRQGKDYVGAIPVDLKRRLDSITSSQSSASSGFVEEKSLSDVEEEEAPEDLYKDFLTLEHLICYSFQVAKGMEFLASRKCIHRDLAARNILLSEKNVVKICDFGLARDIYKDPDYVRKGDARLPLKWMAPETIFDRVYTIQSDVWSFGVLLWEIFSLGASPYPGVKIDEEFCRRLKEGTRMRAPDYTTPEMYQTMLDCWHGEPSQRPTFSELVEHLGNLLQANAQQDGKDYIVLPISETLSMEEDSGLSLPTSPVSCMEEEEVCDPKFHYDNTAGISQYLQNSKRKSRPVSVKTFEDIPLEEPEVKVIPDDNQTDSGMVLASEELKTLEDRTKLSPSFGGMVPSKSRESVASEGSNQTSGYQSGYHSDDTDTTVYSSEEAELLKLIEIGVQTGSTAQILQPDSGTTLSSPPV
LCK, sequence (P06239 whole entry): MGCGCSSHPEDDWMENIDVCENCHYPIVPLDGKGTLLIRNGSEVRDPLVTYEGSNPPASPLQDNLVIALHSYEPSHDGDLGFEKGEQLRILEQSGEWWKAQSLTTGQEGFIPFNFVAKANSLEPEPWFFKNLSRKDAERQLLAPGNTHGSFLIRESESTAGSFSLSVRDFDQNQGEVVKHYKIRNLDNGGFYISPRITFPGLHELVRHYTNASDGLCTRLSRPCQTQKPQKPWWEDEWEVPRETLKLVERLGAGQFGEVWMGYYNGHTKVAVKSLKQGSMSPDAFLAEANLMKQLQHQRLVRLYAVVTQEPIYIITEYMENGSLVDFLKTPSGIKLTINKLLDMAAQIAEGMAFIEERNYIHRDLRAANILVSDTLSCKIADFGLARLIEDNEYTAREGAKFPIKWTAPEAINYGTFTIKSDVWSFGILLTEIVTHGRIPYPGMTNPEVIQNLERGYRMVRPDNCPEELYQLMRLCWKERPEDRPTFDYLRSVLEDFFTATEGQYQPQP
SRC, sequence (P12931 whole entry): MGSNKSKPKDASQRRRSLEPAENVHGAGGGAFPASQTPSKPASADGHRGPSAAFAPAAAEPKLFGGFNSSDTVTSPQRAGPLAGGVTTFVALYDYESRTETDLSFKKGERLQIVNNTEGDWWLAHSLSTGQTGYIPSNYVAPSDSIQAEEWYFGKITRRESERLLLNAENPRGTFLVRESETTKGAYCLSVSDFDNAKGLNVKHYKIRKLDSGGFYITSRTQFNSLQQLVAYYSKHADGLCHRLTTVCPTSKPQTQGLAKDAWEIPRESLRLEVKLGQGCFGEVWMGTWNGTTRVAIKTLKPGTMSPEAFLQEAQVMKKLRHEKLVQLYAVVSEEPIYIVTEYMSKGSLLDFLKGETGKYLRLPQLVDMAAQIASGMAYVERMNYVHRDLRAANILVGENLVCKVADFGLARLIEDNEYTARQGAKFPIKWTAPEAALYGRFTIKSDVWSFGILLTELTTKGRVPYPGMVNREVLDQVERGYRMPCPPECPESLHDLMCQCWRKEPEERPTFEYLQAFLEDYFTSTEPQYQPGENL
KIT, sequence (P10721 26-976): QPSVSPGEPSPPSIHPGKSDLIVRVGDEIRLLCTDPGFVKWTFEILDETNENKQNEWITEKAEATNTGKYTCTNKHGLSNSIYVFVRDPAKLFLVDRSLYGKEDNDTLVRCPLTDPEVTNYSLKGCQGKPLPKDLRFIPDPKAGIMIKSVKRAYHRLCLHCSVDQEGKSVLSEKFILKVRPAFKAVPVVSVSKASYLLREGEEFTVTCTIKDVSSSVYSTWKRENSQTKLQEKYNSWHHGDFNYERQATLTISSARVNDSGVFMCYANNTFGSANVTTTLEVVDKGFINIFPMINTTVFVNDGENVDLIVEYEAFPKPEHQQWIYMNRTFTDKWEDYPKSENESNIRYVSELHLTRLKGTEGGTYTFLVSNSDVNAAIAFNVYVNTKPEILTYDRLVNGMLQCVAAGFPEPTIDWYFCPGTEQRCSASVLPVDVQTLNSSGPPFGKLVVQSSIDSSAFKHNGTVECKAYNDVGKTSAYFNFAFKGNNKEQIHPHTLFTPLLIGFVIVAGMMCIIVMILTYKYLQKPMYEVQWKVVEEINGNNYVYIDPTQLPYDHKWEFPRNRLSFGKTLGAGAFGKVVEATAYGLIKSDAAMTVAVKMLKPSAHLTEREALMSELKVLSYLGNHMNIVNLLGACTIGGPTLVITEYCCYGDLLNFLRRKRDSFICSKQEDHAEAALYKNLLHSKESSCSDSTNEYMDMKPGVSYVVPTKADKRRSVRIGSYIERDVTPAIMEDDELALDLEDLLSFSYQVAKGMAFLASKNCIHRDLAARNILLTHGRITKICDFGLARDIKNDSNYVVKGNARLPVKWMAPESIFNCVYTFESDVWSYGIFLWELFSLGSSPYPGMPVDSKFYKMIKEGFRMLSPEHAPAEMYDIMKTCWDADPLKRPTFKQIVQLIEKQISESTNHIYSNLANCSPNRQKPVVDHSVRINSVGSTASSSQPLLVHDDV
CRAF, sequence (P04049 306-648 Y340D/Y341D limits assumed): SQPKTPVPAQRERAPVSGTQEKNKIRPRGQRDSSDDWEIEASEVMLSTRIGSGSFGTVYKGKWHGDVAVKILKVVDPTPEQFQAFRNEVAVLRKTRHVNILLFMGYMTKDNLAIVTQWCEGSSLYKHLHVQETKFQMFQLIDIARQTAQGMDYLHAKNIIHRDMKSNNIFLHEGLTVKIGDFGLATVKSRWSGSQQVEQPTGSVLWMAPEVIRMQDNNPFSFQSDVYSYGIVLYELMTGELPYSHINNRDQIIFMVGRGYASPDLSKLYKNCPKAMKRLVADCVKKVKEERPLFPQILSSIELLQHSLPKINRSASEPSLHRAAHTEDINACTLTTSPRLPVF
COT, sequence (P41279 whole entry): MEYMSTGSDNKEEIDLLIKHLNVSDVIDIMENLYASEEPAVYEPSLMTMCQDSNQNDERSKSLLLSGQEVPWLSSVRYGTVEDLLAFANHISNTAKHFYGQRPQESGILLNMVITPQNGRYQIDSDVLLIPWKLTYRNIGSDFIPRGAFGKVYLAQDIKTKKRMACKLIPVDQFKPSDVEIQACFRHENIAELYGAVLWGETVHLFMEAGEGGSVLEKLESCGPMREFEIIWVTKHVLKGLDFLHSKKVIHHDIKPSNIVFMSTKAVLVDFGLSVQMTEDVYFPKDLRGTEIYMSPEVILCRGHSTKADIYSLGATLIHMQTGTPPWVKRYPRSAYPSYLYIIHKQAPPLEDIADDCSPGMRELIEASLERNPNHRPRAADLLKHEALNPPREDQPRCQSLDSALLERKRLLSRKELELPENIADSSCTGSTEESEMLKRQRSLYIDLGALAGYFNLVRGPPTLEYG
^V600EBRAF, sequence (P15056 whole entry V600E): as the sequence (P15056 whole entry) above, with V600E counted along it
^T529N,V600EBRAF, sequence (P15056 whole entry T529N/V600E): as the sequence (P15056 whole entry) above, with T529N, V600E counted along it

## CSc1cc(Oc2ccnc3[nH]c(=O)cnc23)ccc1NC(=O)Nc1cc(C(C)(C)C)nn1-c1ccc(C)cc1 [Compound 1t, 1-(3-tert-butyl-1-p-tolyl-1H-pyrazol-5-yl)-3-(2-(methylthio)-4-(3-oxo-3,4-dihydropyrido[2,3-b]pyrazin-8-yloxy)phenyl)urea]
[1]
  cellular potency relative to inhibition of recombinant ^V600EBRAF in vitro: approximately 4 fold
^V600EBRAF
  IC50: 0.013 µM
BRAF
  IC50: 0.081 µM
BRAF; SelectScreen Panel
  fold less active against wildtype BRAF than against ^V600EBRAF: more than 6 fold
CRAF
  IC50: 0.012 µM
LCK
  IC50: 0.006 µM
SRC
  IC50: 0.023 µM
p38α
  IC50: 0.285 µM
p38γ
  IC50: 1.02 µM
PDGFRα
  IC50: 0.439 µM
PDGFRβ
  IC50: 2.43 µM
VEGFR1
  IC50: 5.16 µM
VEGFR2
  IC50: 1 µM
VEGFR2; SelectScreen Panel
  fold less active against VEGFR2/KDR than against ^V600EBRAF: more than 50 fold
FGFR1
  IC50: 2.58 µM
RET
  IC50: 4.86 µM
KIT
  IC50: > 10 µM
COT
  IC50: > 10 µM
MET
  IC50: > 10 µM
Panel of 80 kinases
  inhibition of kinases in an 80 kinase panel: failed to inhibit most of the kinases
^T529N,V600EBRAF
  inhibition of ^T529N,V600EBRAF kinase activity: not inhibited
[2]
  inhibition at 1 µM: 96%
[3]
  inhibition at 1 µM: 21%
[4]
  concentration inhibiting MEK and ERK phosphorylation: 10 to 100 nM
[5]
  MEK and ERK phosphorylation / cyclin D1 response: no such responses are observed
[6]
  effect on MEK and ERK phosphorylation: profound increase
SW620 cells
  effect on proliferation: small increase in proliferation
[7]
  growth inhibition: inhibits the growth
[8]
  growth inhibition: relatively ineffective
[9]
  sensitivity relative to the majority of the other BRAF mutant cell lines: less sensitive
SKMEL23 cells
  sensitivity relative to the other BRAF/RAS wildtype cells: considerably more sensitive
[10]
  inhibition of DNA synthesis: profound inhibition
Pharmacokinetics in mice; female, BALB/cAnNCrl, mouse, femoral muscle
  concentration at 18 h: > 3 µM
Pharmacokinetics in mice; [16]
  clearance: 0.00667 mL/min
  half-life: 6.8 h
Pharmacokinetics in mice; female, BALB/cAnNCrl, mouse, plasma
  concentration at 18 h: > 19 µM
Pharmacokinetics in mice; mice
  plasma concentration relative to average GI50 for BRAF mutant cancer cell lines: over 100 fold
[11]
  inhibition of MEK phosphorylation: observed
[12]
  increase in MEK phosphorylation: 2 fold
[13]
  tumor growth inhibition: 50%
[14]
  tumor growth inhibition: No inhibition of tumor growth
Tolerability in mice; 10 and 20 mg/kg/d p.o. for 4 d, body weight monitored a further 27 d
  adverse effects / body weight: No adverse effects were observed
Tolerability in mice; [17]
  body weight loss: less than 10%
  deaths: does not cause any deaths

## CNC(=O)c1cc(Oc2ccc(NC(=O)Nc3ccc(Cl)c(C(F)(F)F)c3)cc2)ccn1 [sorafenib]
^V600EBRAF in cells
  activity against ^V600EBRAF in cells: 2 to 5 µM
  fold less active in cells than against the purified kinase: approximately 100 fold
[15]
  activity against the purified kinase in vitro: 40 nM

Source: paper PMC3001191 (Cancer research, 2010)
